Data as given in ChEMBL document CHEMBL3286131, “Design, synthesis and systematic evaluation of cytotoxic 3-heteroarylisoquinolinamines as topoisomerases inhibitors” (Eur J Med Chem, 2014).
Where “and” joins values, the source holds several entries; their conditions need not be identical. Equal values may be shown once.

How the values were obtained:
[1] = target: DNA topoisomerase 2-alpha (Homo sapiens) (UniProt P11388); experiment: Inhibition of human DNA topoisomerase-2a-mediated relaxation of supercoiled DNA pBR322 at 20 uM after 4 hrs using ethidium bromide staining by agarose gel electrophoresis analysis
Sequence of DNA topoisomerase 2-alpha (Homo sapiens) (P11388 whole entry): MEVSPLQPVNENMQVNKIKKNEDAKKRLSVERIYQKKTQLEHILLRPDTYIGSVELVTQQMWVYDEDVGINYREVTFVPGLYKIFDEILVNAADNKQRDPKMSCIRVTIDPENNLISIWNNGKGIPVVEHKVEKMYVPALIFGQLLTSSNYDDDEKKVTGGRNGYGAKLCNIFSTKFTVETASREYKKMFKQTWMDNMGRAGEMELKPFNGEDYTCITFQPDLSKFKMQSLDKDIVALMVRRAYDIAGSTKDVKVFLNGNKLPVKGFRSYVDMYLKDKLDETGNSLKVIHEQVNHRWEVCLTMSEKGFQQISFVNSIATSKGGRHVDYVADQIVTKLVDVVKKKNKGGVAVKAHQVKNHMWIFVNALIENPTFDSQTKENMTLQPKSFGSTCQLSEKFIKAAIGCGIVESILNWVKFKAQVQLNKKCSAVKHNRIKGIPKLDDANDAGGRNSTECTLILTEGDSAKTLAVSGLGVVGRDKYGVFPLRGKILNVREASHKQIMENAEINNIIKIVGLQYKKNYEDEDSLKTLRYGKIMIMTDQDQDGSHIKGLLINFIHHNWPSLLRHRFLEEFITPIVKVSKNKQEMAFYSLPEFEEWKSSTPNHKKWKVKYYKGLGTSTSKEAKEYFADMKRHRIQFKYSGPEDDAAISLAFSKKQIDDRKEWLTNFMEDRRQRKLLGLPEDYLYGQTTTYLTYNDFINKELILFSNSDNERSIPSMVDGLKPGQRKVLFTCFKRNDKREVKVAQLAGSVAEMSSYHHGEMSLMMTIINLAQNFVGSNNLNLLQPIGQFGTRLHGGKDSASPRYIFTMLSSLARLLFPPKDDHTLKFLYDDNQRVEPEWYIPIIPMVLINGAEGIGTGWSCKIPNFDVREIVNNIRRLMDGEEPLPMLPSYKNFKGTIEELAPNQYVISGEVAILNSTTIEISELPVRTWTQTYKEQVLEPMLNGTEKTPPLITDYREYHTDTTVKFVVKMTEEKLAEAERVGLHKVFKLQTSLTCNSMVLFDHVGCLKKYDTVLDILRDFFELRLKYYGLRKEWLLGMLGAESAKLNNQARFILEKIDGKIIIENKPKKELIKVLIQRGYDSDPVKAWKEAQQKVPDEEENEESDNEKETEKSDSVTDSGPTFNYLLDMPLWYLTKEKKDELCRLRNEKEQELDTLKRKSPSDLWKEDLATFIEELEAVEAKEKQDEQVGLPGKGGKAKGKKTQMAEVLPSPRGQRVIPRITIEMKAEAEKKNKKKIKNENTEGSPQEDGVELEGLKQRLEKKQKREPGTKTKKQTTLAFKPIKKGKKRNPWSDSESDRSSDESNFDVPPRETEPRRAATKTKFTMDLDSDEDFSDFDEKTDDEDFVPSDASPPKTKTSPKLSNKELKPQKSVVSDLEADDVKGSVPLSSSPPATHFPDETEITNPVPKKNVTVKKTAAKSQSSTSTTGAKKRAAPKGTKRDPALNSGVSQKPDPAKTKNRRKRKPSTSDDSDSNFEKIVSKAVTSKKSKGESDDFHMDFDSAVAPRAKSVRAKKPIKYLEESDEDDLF
Summary of the method: (§1)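 Supercoiled pBR322 (200 ng) incubated with human topo IIα (1 unit) ± compound for 30 min at 30 °C. Buffer: 10 mM Tris-HCl pH 7.9, 50 mM NaCl, 50 mM KCl, 5 mM MgCl2, 1 mM EDTA, 1 mM ATP, BSA. Stopped with EDTA. 1% agarose gel run at 25 V for 4 h in TAE, ethidium bromide stain, supercoiled DNA quantified by UV imaging.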

[2] = target: DNA topoisomerase 2-alpha (Homo sapiens) (UniProt P11388); experiment: Inhibition of human DNA topoisomerase-2a-mediated relaxation of supercoiled DNA pBR322 at 100 uM after 4 hrs using ethidium bromide staining by agarose gel electrophoresis analysis; summary of the method: as §1
[3] = target: T1, DNA topoisomerase 1 (Homo sapiens) (UniProt P11387); experiment: Inhibition of recombinant human DNA topoisomerase-1-mediated relaxation of supercoiled DNA pBR322 at 100 uM after 7 hrs using ethidium bromide staining by agarose gel electrophoresis analysis
T1 sequence (whole entry): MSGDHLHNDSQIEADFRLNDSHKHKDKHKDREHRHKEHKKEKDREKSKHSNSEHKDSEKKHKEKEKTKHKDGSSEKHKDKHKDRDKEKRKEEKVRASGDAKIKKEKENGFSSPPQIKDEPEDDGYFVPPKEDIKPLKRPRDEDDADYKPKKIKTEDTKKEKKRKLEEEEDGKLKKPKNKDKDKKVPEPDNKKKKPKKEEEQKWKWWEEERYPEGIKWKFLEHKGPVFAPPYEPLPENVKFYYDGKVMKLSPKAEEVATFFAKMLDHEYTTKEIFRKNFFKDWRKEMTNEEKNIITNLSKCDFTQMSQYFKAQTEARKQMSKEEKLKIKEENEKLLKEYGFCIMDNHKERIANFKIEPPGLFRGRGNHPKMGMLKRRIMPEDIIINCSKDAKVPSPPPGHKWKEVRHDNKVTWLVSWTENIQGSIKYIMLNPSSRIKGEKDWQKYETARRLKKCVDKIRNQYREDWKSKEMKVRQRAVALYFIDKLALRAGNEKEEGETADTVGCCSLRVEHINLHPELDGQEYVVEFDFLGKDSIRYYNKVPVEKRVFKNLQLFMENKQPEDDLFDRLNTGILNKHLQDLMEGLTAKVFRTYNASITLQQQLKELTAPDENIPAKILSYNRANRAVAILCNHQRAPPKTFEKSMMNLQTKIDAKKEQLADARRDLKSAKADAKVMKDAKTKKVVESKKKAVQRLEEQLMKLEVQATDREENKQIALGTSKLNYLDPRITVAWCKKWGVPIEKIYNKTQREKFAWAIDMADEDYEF
Summary of the method: (§2)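 pBR322 (100 ng) incubated with recombinant human topo I (0.4 units) ± compound for 30 min at 37 °C. Buffer: 10 mM Tris-HCl pH 7.9, 150 mM NaCl, 0.1% BSA, 1 mM spermidine, 5% glycerol. Quenched with sarcosyl stop solution. 1% agarose gel run at 15 V for 7 h in TAE, ethidium bromide stain, supercoiled DNA quantified under UV.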

[4] = target: T1, DNA topoisomerase 1 (Homo sapiens); experiment: Inhibition of recombinant human DNA topoisomerase-1-mediated relaxation of supercoiled DNA pBR322 at 20 uM after 7 hrs using ethidium bromide staining by agarose gel electrophoresis analysis; summary of the method: as §2
HeLa [5] = experiment: Cell cycle arrest in human HeLa cells assessed as accumulation at G2/M phase phase after 24 hrs using […] by flow cytometry analysis relative to control; assay type: functional, cell-based
Summary of the method: (§3)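 HeLa cells exposed to graded compound concentrations for 24 h, harvested by centrifugation, PBS-washed twice, fixed overnight on ice in 70% ethanol. Stained with 10 μg/mL propidium iodide plus 0.5 mg/mL RNase and 0.1% Triton X-100 in PBS, 30 min at 37 °C in the dark. Flow cytometry gates: sub-G0/G1, G0/G1, S, G2/M.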

HeLa [6] = experiment: Cell cycle arrest in human HeLa cells assessed as accumulation at sub-G0/G1 phase after 24 hrs using […] by flow cytometry analysis relative to control; assay type: functional, cell-based; summary of the method: as §3
[7] = Cytotoxicity against human HCT15 cells after 2 days; assay type: functional, cell-based, HCT-15; conditions: Homo sapiens, HCT-15, 48 h
Summary of the method: (§4)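 Cells seeded at 2-4 × 10^4 per well in medium with 10% FBS and incubated overnight at 37 °C, 5% CO2. Graded compound concentrations added on day 2. CCK-8 reagent added on day 4 for a further 4 h, absorbance read at 450 nm. IC50 from a four-parameter logistic fit; mean ± S.D. of three experiments run in triplicate.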

DU-145 = experiment: Cytotoxicity against human DU145 cells after 2 days; assay type: functional, cell-based; conditions: Homo sapiens, DU-145, 48 h; summary of the method: as §4
[8] = Cytotoxicity against human MCF10A cells after 2 days; assay type: cell-based, MCF-10A; conditions: Homo sapiens, MCF-10A, 48 h; summary of the method: as §4
T47D = experiment: Cytotoxicity against human T47D cells after 2 days; assay type: functional, cell-based; conditions: Homo sapiens, T47D, 48 h; summary of the method: as §4

Structure (SMILES) | inhibition [1] | inhibition [2] | inhibition [3] | inhibition [4] | Activity (HeLa [5]) | Activity (HeLa [6]) | IC50 [7] [µM] | IC50 (DU-145) [µM] | IC50 [8] [µM] | IC50 (T47D) [µM]
Cc1ccc2c(N3CCNCC3)nc(-c3cccs3)cc2c1 | 0% |  | 59% and 59.6% | 0% |  |  |  |  |  | 
c1csc(-c2cc3ccccc3c(N3CCNCC3)n2)c1 | 0% |  |  | 0.6% and 4.8% |  |  |  |  |  | 
Cc1ccc2c(NCc3ccccc3)nc(-c3cccs3)cc2c1 | 1.1% | 68.9% | 0% |  |  |  | 8.62 | > 50 | > 50 | 6.57

Continued, in another order:

inhibition [1] | inhibition [2] | inhibition [3] | inhibition [4] | Structure (SMILES) | Activity (HeLa [5]) | Activity (HeLa [6]) | IC50 [7] [µM] | IC50 (DU-145) [µM] | IC50 [8] [µM] | IC50 (T47D) [µM]
0.5% and 1.8% | 42.9% and 48.1% | 0% |  | c1csc(-c2cc3ccccc3c(N3CCCCC3)n2)c1 |  |  |  |  |  | 
0% | 14.6% and 22.5% | 0% |  | Nc1nc(-c2cccs2)cc2ccccc12 | Dose-dependent effect | Dose-dependent effect |  |  |  | 
1.1% |  |  | 0% | Cc1ccc2c(N3CCCCC3)nc(-c3cccs3)cc2c1 |  |  |  |  |  | 
